Only some compounds are listed: those with a hit (about 2.6% of all), similar ones and a draw of the others.
SENP8 block-1 – SENP8 (human) protease inhibition. actives 0.64% (n = 360,000). AID 602440. Q96LD8. inhibition, % at 20 µM. recombinant SENP8, Nedd8 substrate fluorescence; in the data active means inhibition mostly above about 40%, no sharp cut-off; inactive means mostly below about 27%
Platelet DG rel – platelet dense granule release activity. human platelet-rich plasma, SFLLRN dense granule ATP release, luminescence. inhibition, %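 (compounds screened at 7.5 µM in platelet-rich plasma)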. actives 0.22% (n = 300,000). AID 1663;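 active means mean replicate score, as percent of positive control, at or above 50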
SENP6 inh – SENP6 protease inhibition | Q9GZR1 | Recombinant SENP6 catalytic domain, aminoluciferin luminescence | inhibition, % at 10 µM | actives 1.8% (n = 330,000);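 active means inhibition above about 50% at the single tested dose, limit read from the data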;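 further: plate controls were DMSO wells with enzyme for no effect and DMSO wells lacking enzyme for full effect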
SENP7 inh – inhibitors of human SENP7 protease; Q9BQF6; recombinant SENP7, Z-RLRGG-aminoluciferin luminescence, 40 min; inhibition, % at 5 µM; actives 1.5% (n = 330,000);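 active means inhibition above about 50% at the single test dose, limit read from the data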;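 further: plate controls were DMSO with enzyme for no effect and no enzyme buffer wells for full effect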
Target sequence (Q9BQF6 706-1050 limits assumed): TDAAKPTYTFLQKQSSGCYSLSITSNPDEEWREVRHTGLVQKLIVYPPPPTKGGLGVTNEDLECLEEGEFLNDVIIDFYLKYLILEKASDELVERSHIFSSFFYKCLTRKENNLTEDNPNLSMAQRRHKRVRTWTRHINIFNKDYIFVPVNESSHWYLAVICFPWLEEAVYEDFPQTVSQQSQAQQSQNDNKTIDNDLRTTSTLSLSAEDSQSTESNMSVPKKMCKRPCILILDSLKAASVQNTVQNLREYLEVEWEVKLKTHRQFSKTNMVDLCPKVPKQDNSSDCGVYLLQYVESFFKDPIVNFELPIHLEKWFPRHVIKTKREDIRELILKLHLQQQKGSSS
SENP8 block-2 – blocks the human protease SENP8; inhibition, % at 10 µM; purified SENP8, Z-RLRGG-aminoluciferin cleavage, luminescence; actives 1.2% (n = 330,000); in the data active means inhibition above about 50%
SENP1 FRET inh – SENP1 (human) catalytic domain inhibition; AID 624204; actives 0.21% (n = 360,000); inhibition, % at 10 µM; Q9P0U3; recombinant SENP1 catalytic domain, CyPet-SUMO1-YPet FRET cleavage;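 active means inhibition at least 30% at 10 µM, raw YFP signal under a set limit, fluorescence ratio 0.5 to 1.5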;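 further: 0% = enzyme with DMSO and 100% = no enzyme wells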
Target sequence (Q9P0U3 419-644 limits assumed): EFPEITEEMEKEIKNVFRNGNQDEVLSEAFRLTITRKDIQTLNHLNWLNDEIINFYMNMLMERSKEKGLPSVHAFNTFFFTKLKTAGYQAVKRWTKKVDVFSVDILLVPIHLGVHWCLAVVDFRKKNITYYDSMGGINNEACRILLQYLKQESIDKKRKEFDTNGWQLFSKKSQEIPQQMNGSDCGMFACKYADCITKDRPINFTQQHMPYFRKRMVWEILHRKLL
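Controls: no-enzyme wells low, DMSO-plus-enzyme wells high control. Test system: human recombinant His6-tagged SENP1 catalytic domain enzyme. Reagent: SFCypet-SUMO1-SFYpet FRET protein substrate, 25 nM final. Doses: one dose per compound, 10 µM, 0.5% DMSO. Detection: FRET, CFP and YFP emission. Timing: 50 min reaction at room temperature.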
* marks the source's active call; other numbers are inactive results; / = no result shown.

SMILES | SENP8 block-1 | Platelet DG rel | SENP6 inh | SENP7 inh | SENP8 block-2 | SENP1 FRET inh
COc1ccc(C(=O)/C(C#N)=N/Nc2ccc([N+](=O)[O-])cc2)cc1 | 40* | 8 | 10 | 9 | 4 | 17
Cc1ccc(-n2c(C)cc(-c3csc(N)n3)c2C)cc1 | 4 | -4 | 8 | 2 | 0 | 0
CCN(CC)C(=O)CSc1nnc2nnc3cc(Cl)ccc3n12 | 36 | 1 | 4 | 12 | 6 | -40
COc1ccc(C(=O)Nc2ccc(C3(C#N)CCCC3)cc2)cc1 | 4 | 4 | -20 | -7 | -12 | -1
CC[N+](CC)(CC=C(C)C)CC(=O)OC | 16 | 4 | 4 | -13 | -10 | 1
COc1ccc(S(=O)(=O)Oc2ccc3ccccc3c2)cc1 | 9 | 0 | -13 | -3 | -20 | 0
Cc1cccc(-n2c(CNC(=O)Cc3ccccc3)n[nH]c2=S)c1 | 3 | -2 | 21 | 8 | 6 | -1
O=C(O)c1ccc(/C=C2\COc3ccccc3C2=O)cc1 | 0 | -8 | -17 | -42 | -6 | -1
Cc1ccc2oc(-c3ccccc3C(=O)O)cc(=O)c2c1 | -17 | -37 | -6 | -1 | -11 | 3
Fc1ccccc1-c1nc2ccccc2[nH]1 | -49 | 4 | 74* | 76* | 63* | 2
CC(C)N1CSC(=S)N(Cc2ccccc2)C1 | 7 | -2 | 10 | 1 | 2 | -1
O=C(CN1C2=NCCCN2c2ccccc21)c1ccc(Br)s1 | 41* | -3 | -6 | 0 | -11 | 1
CC(C)CC(=O)N(c1nnc(-c2cccnc2)s1)C1CCCC1 | -5 | -3 | -15 | -8 | 3 | -1
Nc1ccccc1-c1ccccc1N | -240 | -4 | -1 | 0 | -4 | 0
COc1cc(/C=C2/C(=O)N(c3ccc(C)c(C)c3)N=C2C)cc([N+](=O)[O-])c1O | 20 | -8 | 4 | 3 | -5 | 1
Clc1ccc(OCc2nc3ccccc3[nH]2)cc1 | -3 | 4 | 72* | 82* | 56* | 3
O=C(COC(=O)c1ccc(O)cc1)c1ccc2c(c1)OCCO2 | -1 | / | 87* | 57* | 70* | -1
C=CCOc1ccc(/C=C/C(C)=N\O)cc1 | 15 | 24 | 79* | 89* | 83* | 3
O=c1cc(CN2CCN(c3ccccc3O)CC2)nc2sccn12 | -18 | 72* | -4 | -2 | 2 | -43
CCOC(=O)C1Nc2ccc(C)cc2C2C=CCC12 (stereo not drawn) | -22 | 12 | -4 | -11 | -9 | -14
CC(C)CCNC(=O)c1cn(CC(C)C)c(=O)c2c1c1ccccc1n2C | -301 | 20 | -16 | -10 | -9 | 2
COc1cccc(C(=O)Nc2cc3c(cc2Cl)OCCCO3)c1 | 6 | 15 | 51* | 40 | 34 | 2
O=C(N/N=C/c1ccc(O)c2ncccc12)c1cccc(Br)c1 | -105 | -3 | -5 | 0 | 1 | 52*
CC(C)n1nc(C(=O)Nc2cccc(S(=O)(=O)NCc3ccco3)c2)c2ccccc2c1=O | -3 | 16 | 14 | 0 | -8 | 1
O=C(NCc1ccccc1)C(=O)Nc1cccc(C(=O)O)c1 | 23 | -2 | 93* | 93* | 84* | 0
SMILES | SENP8 block-1 | Platelet DG rel | SENP6 inh | SENP7 inh | SENP8 block-2 | SENP1 FRET inh
Cc1ccc(-c2nnc(-c3cccnc3)o2)cc1 | -1 | 16 | -22 | -11 | -8 | -1
O=C(O)c1cc(NN=Nc2cccc([N+](=O)[O-])c2)cc([N+](=O)[O-])c1 | 16 | -2 | 77* | 20 | 57* | 1
Nc1ccc(Oc2ccc3nc(-c4ccccc4)c(-c4ccc([N+](=O)[O-])cc4)nc3c2)cc1 | 43* | -13 | -9 | 11 | -6 | 3
COc1cc(/C=C(\C#N)c2nc3ccccc3[nH]2)cc(OC)c1O | -218 | 2 | / | / | / | -26
COc1ccc(Cl)cc1C(=O)Nc1ccc2c(c1)OCCO2 | 22 | 1 | -20 | -12 | -12 | -1
CCCCC1=C(C(=O)OCC)C(C(=O)OCC)Oc2ccccc21 (stereo not drawn) | -14 | / | / | -2 | / | 2
Clc1cc(Cl)c2nc(N3CCOCC3)sc2c1 | 1 | 3 | -39 | 25 | 14 | 1
COc1cc(/C=C2\C(=O)N(c3ccccc3)N=C2C)ccc1Oc1ccc([N+](=O)[O-])cc1[N+](=O)[O-] | 58* | / | / | / | / | 2
Cc1ccc(S(=O)(=O)Nc2cccc3c2O[C@H](CN(C)C(=O)Nc2ccc(C(F)(F)F)cc2)[C@@H](C)CN([C@H](C)CO)C3=O)cc1 | 12 | / | -11 | 0 | 1 | 1
CC12CCC(C/C1=N\N=C1\NC(=O)/C(=C\c3ccc(Cl)cc3)S1)C2(C)C (stereo not drawn) | 40* | 2 | -6 | -3 | -19 | 3
O=C1/C(=C\c2ccc(O)cc2)SC(=S)N1c1cccnc1 | 22 | 2 | 38 | 14 | 5 | 81*
COc1ccc(Cl)cc1NC(=O)Nc1ccccc1SC | 10 | -5 | -8 | 0 | 0 | -1
COc1cc(NC(=S)N2CCN(C/C=C/c3ccccc3)CC2)cc(OC)c1 | 0 | 57* | -26 | -6 | -1 | 1
Fc1cccc2sc(N3CCOCC3)nc12 | 3 | 14 | -23 | 4 | -9 | 2
O=C(CSC1=NS(=O)(=O)c2ccccc2N1)N1CCCCC1 | 8 | -2 | 4 | -2 | 1 | 0
O=C(N/N=C/c1cc(Br)ccc1O)c1ccncc1 | 18 | -18 | 11 | 6 | -2 | -31
CC1CC(=O)c2c(cc3c(-c4c(O)cc(O)c5c(O)c6c(cc45)OC(C)CC6=O)c(O)cc(O)c3c2O)O1 (stereo not drawn) | 71* | 5 | 41 | 26 | 22 | 70*
CCC12CC1(C(=O)OC)C(=O)N1CCc3c([nH]c4ccccc34)C12 (stereo not drawn) | -8 | / | / | / | / | -91
CCOC(=O)c1ccc(NC(=O)N2CCN(C(=O)C3CCCO3)CC2)cc1 (stereo not drawn) | 10 | 2 | 6 | 9 | 0 | 1
O=C(Nc1nc(-c2ccc3c(c2)OCO3)cs1)C1COc2ccccc2O1 (stereo not drawn) | 5 | -12 | -23 | -14 | -6 | -3
COc1ccc(Nc2nc(-c3cccnc3)cs2)c(OC)c1 | 7 | 0 | 12 | -18 | -9 | 2
Cn1c(=O)c(C(=O)Nc2ccccn2)c(O)c2ccccc21 | -188 | 11 | -5 | 75* | 36 | 0
Cc1nc2oc3ccc(F)cc3c(=O)c2cc1C(=O)O | -29 | 4 | 17 | 20 | 6 | 2
O=C(Nc1sc2c(c1C(=O)O)CCCCC2)c1cccnc1 | -15 | -6 | 29 | -1 | 23 | -2
O=[N+]([O-])c1ccccc1N=Nc1ccc(O)cc1O | 65* | / | / | / | / | 7

Compound activity from PubChem.
